{"data": "Published values gathered from unrelated publications", "target": "Serine/threonine-protein kinase MAK (MAK, Homo sapiens, UniProt P20794)", "One construct used (P20794 1-623)": "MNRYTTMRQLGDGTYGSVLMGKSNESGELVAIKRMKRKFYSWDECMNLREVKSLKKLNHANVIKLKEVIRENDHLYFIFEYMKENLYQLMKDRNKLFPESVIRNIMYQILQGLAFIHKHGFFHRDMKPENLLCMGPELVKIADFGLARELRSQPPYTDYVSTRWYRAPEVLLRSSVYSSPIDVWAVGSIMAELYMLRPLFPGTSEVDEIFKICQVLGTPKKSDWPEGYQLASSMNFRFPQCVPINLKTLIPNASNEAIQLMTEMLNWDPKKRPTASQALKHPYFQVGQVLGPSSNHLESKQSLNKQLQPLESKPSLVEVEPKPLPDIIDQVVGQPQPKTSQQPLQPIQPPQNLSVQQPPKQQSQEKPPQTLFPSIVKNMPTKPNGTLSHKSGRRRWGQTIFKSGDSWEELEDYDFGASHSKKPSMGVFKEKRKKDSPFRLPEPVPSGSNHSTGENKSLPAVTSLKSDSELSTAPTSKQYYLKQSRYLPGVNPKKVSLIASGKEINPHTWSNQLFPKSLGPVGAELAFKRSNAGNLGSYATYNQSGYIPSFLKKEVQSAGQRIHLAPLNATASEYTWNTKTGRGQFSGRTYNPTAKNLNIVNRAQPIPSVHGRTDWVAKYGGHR", "note": "Compare with care: the assays were run in different laboratories."}
{"SMILES": "C[C@H]1CCN(c2nccc(-c3cnn4ncccc34)n2)C1", "assay": "binding", "conditions": "1 µM", "remaining binding [%]": 66}
{"SMILES": "CCCCN(CCCC)C(=O)CN1C[C@H](c2cc(OC)c3c(c2)OCO3)[C@@H](C(=O)O)[C@@H]1CC(C)(C)CCC", "assay": "cell-free assay, competition with immobilised ligand", "conditions": "1 µM", "remaining binding [%]": 100}
{"SMILES": "O=C(Nc1c[nH]nc1C(=O)NC1CCNCC1)c1cc(F)cc(F)c1", "assay": "binding, competition with immobilised ligand", "conditions": "1 µM", "remaining binding [%]": 78}
{"SMILES": "CN(CCCC(F)(F)F)c1nccc(-c2cnn3ncccc23)n1", "assay": "binding", "conditions": "1 µM", "remaining binding [%]": 100}
{"SMILES": "O=C(c1ccc(Nc2ncc(Cl)c(-c3ccc(Cl)s3)n2)cc1)N1CCC(N2CCCC2)CC1", "assay": "binding, competition with immobilised ligand", "conditions": "1 µM", "remaining binding [%]": 85}
{"SMILES": "CN(C)c1ncc(F)c(-c2cnn3ncccc23)n1", "assay": "binding", "conditions": "1 µM", "remaining binding [%]": 91}
{"SMILES": "O=C(O)[C@H]1[C@H](Cn2nnc3ccccc3c2=O)CC[C@@H]1C(=O)c1ccc(OCCC2CCOCC2)cc1", "assay": "binding, competition with immobilised ligand", "conditions": "1 µM", "remaining binding [%]": 95}
{"SMILES": "Cc1cnn2ncc(-c3ccnc(N(C)C)n3)c2c1", "assay": "binding", "conditions": "1 µM", "remaining binding [%]": 46}
{"SMILES": "CO[C@H]1CC[C@H](CNc2ccc(S(=O)(=O)NC(=O)c3ccc(N4CCN(CC5=C(c6ccc(Cl)cc6)CC(C)(C)CC5)CC4)cc3Oc3cnc4[nH]ccc4c3)cc2[N+](=O)[O-])CC1", "assay": "cell-free assay, competition with immobilised ligand", "conditions": "1 µM", "remaining binding [%]": 90}
{"SMILES": "CN(C)c1nccc(-c2cnn3ncccc23)n1", "assay": "binding", "conditions": "1 µM", "remaining binding [%]": 100}
{"SMILES": "O=C(Nc1cccnn1)N1CCC(=Cc2cccc(Oc3ccc(C(F)(F)F)cn3)c2)CC1", "assay": "cell-free assay, competition with immobilised ligand", "conditions": "1 µM", "remaining binding [%]": 100}
{"SMILES": "O=C(NCCCN1CCOCC1)c1ccc(Nc2ncc(Cl)c(-c3ccc(Cl)s3)n2)cc1", "assay": "binding, competition with immobilised ligand", "conditions": "1 µM", "remaining binding [%]": 100}
{"SMILES": "C[C@@H](c1cccc(C#N)c1)n1cc(Cl)cc(C(N)=O)c1=N", "assay": "binding, competition with immobilised ligand", "conditions": "1 µM", "remaining binding [%]": 94}
{"SMILES": "N[C@H]1CCN(c2nccc(-c3cnn4ncccc34)n2)C1", "assay": "binding", "conditions": "1 µM", "remaining binding [%]": 78}
{"SMILES": "COc1cnc(Nc2cccc(S(N)(=O)=O)c2)nc1N1CCN(c2ccccc2)C(=O)C1", "assay": "binding, competition with immobilised ligand", "conditions": "1 µM", "remaining binding [%]": 96}
{"SMILES": "Cc1cnc(Nc2ccc(C(=O)N3CCC(N4CCCC4)CC3)cc2)nc1-c1cc2ccccc2s1", "assay": "binding, competition with immobilised ligand", "conditions": "1 µM", "remaining binding [%]": 100}
{"SMILES": "O=C(Nc1cnc(Oc2ccc(F)cc2)nc1)N1CCc2ncccc2[C@@H]1c1ccc(F)cc1", "assay": "cell-free assay, competition with immobilised ligand", "conditions": "1 µM", "remaining binding [%]": 100}
{"SMILES": "COc1ccnn2ncc(-c3ccnc(N(C)C)n3)c12", "assay": "binding", "conditions": "1 µM", "remaining binding [%]": 100}
{"SMILES": "Cn1nc(C(=O)NCc2ccc(C(=O)O)cc2)cc1-c1ccc2[nH]ccc2c1", "assay": "cell-free assay, competition with immobilised ligand", "conditions": "0.1 µM", "remaining binding [%]": 92}
{"SMILES": "COc1ncc2cc3ccccc3nc2c1C#N", "assay": "binding, competition with immobilised ligand", "conditions": "5 µM", "remaining binding [%]": 87}
{"SMILES": "CCN1CCN(Cc2ccc(C(=O)Nc3ccc(C)c(Oc4ccc5c(c4)CC(=O)N5)c3)cc2C(F)(F)F)CC1", "assay": "binding, competition with immobilised ligand", "conditions": "1 µM", "remaining binding [%]": 100}
{"SMILES": "CNC(=O)[C@@H]1CC[C@@H](n2c(-c3ccc4cnccc4c3)nc3ccc(C(=O)NCc4cccc(C(N)=O)c4)cc32)C1", "assay": "binding, competition with immobilised ligand", "conditions": "1 µM", "remaining binding [%]": 80}
